Experimental data collected from several papers.
Target: Mitogen-activated protein kinase 10 (MAPK10, Homo sapiens, UniProt P53779)

SMILES | assay | setting | remaining binding [%]
CCN1CCN(Cc2ccc(C(=O)Nc3ccc(C)c(Oc4ccc5c(c4)CC(=O)N5)c3)cc2C(F)(F)F)CC1 | binding, competition with immobilised ligand | 1 µM | 81
O=C(c1ccc(Nc2ncc(Cl)c(-c3cc4ccccc4s3)n2)cc1)N1CCC(N2CCCC2)CC1 | binding, competition with immobilised ligand | 1 µM | 5.8
CN(CCCC(F)(F)F)c1nccc(-c2cnn3ncccc23)n1 | binding | 1 µM | 97
O=C(N1CCS(=O)(=O)CC1)N1C[C@H](c2ccc(OC(F)(F)F)cc2)C[C@H](c2nc(C3CC3)no2)C1 | cell-free assay, competition with immobilised ligand | 1 µM | 79
O=C(NCC1CCOCC1)c1n[nH]cc1NC(=O)c1c(F)cccc1F | binding, competition with immobilised ligand | 1 µM | 31
Cc1cnn2ncc(-c3ccnc(N(C)C)n3)c2c1 | binding | 1 µM | 71
CN(C)C(=O)Cn1cc(-c2nc([C@@](C)(c3ccc(-c4cnc(N)nc4)cc3)C3CC3)no2)cn1 | cell-free assay, competition with immobilised ligand | 1 µM | 94
N#Cc1ccccc1CSc1nnc2c(n1)[nH]c1ccccc12 | binding, competition with immobilised ligand | 10 µM | 100
N[C@H]1CCN(c2nccc(-c3cnn4ncccc34)n2)C1 | binding | 1 µM | 60
O=C(O)[C@@H]1[C@@H](Cn2nnc3ccccc3c2=O)CC[C@H]1C(=O)c1ccc(OCCC2CCOCC2)cc1 | cell-free assay, competition with immobilised ligand | 1 µM | 100
C[C@H]1CCN(c2nccc(-c3cnn4ncccc34)n2)C1 | binding | 1 µM | 32
CO[C@H]1CC[C@H](CNc2ccc(S(=O)(=O)NC(=O)c3ccc(N4CCN(CC5=C(c6ccc(Cl)cc6)CC(C)(C)CC5)CC4)cc3Oc3cnc4[nH]ccc4c3)cc2[N+](=O)[O-])CC1 | cell-free assay, competition with immobilised ligand | 1 µM | 77
O=C(NCCCN1CCOCC1)c1ccc(Nc2ncc(Cl)c(-c3ccc(Cl)s3)n2)cc1 | binding, competition with immobilised ligand | 1 µM | 4.7
CN(C)c1ncc(F)c(-c2cnn3ncccc23)n1 | binding | 1 µM | 73
C[C@@H]1CN(c2ccc3ncc(-c4ccc5[nH]nc(C6CC6)c5c4)n3n2)C[C@H](C)O1 | binding, competition with immobilised ligand | 0.5 µM | 52
CS(=O)(=O)NCC[C@H](NC(=O)c1cncc2c1cnn2-c1ccc(F)cc1)c1ccnc(S(C)(=O)=O)c1 | cell-free assay, competition with immobilised ligand | 1 µM | 100
FC(F)(F)Oc1cccc(-c2cnc3ccc(-c4ccncc4)nn23)c1 | cell-free assay, competition with immobilised ligand | 5 µM | 65
COc1ncc2cc3ccccc3nc2c1C#N | cell-free assay, competition with immobilised ligand | 5 µM | 100
COc1ccnn2ncc(-c3ccnc(N(C)C)n3)c12 | binding | 1 µM | 80
COC(=O)Nc1nc2ccc(C(=O)c3ccccc3)cc2[nH]1 | cell-free assay, competition with immobilised ligand | 10 µM | 3
CC1=C(C#N)[C@@H](c2ccc3[nH]nc(C)c3c2)C(C#N)=C(c2ccc(Cl)cc2)N1 | cell-free assay, competition with immobilised ligand | 1 µM | 68.8
CNC(=O)[C@@H]1CC[C@@H](n2c(-c3ccc4cnccc4c3)nc3ccc(C(=O)NCc4cccc(C(N)=O)c4)cc32)C1 | binding, competition with immobilised ligand | 1 µM | 84
Cc1nc(N2CC[C@@H](O)C2)ncc1-c1cc(C(F)(F)F)cc2[nH]ncc12 | binding, competition with immobilised ligand | 1 µM | 72
O=C(NCCCN1CCOCC1)c1ccc(Nc2nccc(-c3cc4ccccc4s3)n2)cc1 | binding, competition with immobilised ligand | 1 µM | 15
